The source of these data is ChEMBL document CHEMBL4765325, “Discovery of dihydropyrrolidones as novel inhibitors against influenza A virus” (Eur J Med Chem, 2020).

A short description of series [1]: Selectivity index, ratio of CC50 for dog MDCK cells to IC50 for antiviral activity against Influenza A virus (A/Puerto Rico/8/34(H1N1)) harboring NA H274Y mutant. It is filed as toxicity. Conditions: read-out: Ratio CC50/IC50. In short, it runs like this:
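SI = CC50/IC50, both from MTT read-outs in MDCK cells in triplicate. Cytotoxicity: 2 × 10⁴ cells/well, overnight at 37 °C with 5% CO2, then compound at 1.56–400 µM for 48 h, MTT 4 h, DMSO, A570. Antiviral: cells infected 1 h, washed, then cultured 48 h in DMEM with TPCK and two-fold serial compound dilutions.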

Series [2] relates to Influenza A virus. The experiment in a line: Antiviral activity against Influenza A virus (A/Puerto Rico/8/34(H1N1)) harboring NA H274Y mutant infected in dog MDCK cells assessed as reduction in virus-induced cytopathogenicity incubated for 48 hrs by microscopic analysis. The class given is functional, organism-based, A/Puerto Rico/8/1934(H1N1). In short, it runs like this: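 MDCK cells were infected with each IAV strain at 100TCID₅₀ for 1 h, then washed twice with PBS. They were cultured 48 h in DMEM with two-fold serial compound dilutions and 1 mg/ml TPCK. Antiviral activity was read by an MTT-based method, giving IC₅₀ from triplicate wells as mean SD.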
In general terms: Damage to the host cells serves as the signal in cytopathic effect assays.

As usually defined, the IC50 is the concentration at which inhibition is half-maximal.

As for `CCOC(=O)C1=C(Nc2ccc(C(F)(F)F)cc2)C(=O)N(c2ccc(C(F)(F)F)cc2)C1c1ccccc1` (configuration not stated), the selectivity ratio in series [1] is more than 61.6. Further, the IC50 in series [2] came out at 6.48 µM.
